Screening results from PubChem.
The sample as a whole holds a higher share of hits than the screen did.
E coli WT exp: growth inhibitors of wild-type E. coli, primary screen, strain BW25113, expanded library, OD600; OD600 absorbance; growth inhibition, % at 100 µM; 98,000 compounds, 0.15% hits; AID 710, 2007;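 active = growth inhibition above about 50% at one test dose, limit read from the data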;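 also: growth measured after 20 h incubation at 37 °C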
Cdc25B inh: inhibitors of Cdc25B phosphatase catalytic domain, primary screen, biochemical, OMFP fluorescence; M-phase inducer phosphatase 2 (Homo sapiens), P30305; recombinant Cdc25B, OMFP fluorescence Ex485/Em525; 65,000 compounds, 0.1% hits; inhibition, %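 (compounds tested at 10 µM final in the well)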; in the data active = inhibition above about 50%
HePTP inhibitor: inhibitors of human HePTP phosphatase, primary screen, biochemical, absorbance, leukemia target. Tyrosine-protein phosphatase non-receptor type 7 (Homo sapiens), P35236. recombinant HePTP phosphatase activity, OD absorbance. inhibition, % at 20 µM. 110,000 compounds, 0.64% hits. AID 521, 2006; in the data active = inhibition above about 50%;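 also: plate controls were vehicle for no effect and reference inhibitor for full effect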
Target sequence (P35236 whole entry, looked up): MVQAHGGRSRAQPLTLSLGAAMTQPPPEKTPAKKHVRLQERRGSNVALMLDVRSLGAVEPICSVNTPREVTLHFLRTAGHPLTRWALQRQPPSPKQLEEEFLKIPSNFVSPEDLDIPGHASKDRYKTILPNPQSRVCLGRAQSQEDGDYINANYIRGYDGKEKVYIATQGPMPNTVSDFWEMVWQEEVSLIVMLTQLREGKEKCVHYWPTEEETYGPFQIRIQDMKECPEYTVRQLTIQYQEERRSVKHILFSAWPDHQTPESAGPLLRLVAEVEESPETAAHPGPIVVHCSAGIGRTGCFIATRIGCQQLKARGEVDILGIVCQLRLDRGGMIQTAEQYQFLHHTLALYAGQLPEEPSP
MMP-13 inhibitor: human MMP13 inhibitors, primary screen, biochemical, FRET peptide cleavage. inhibition, % at 4 µM. AID 570, 2006. 65,000 compounds, 0.07% hits. MMP-13 fTHP FRET cleavage, Mca fluorescence. Collagenase 3 (Homo sapiens), P45452;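 active = inhibition above the mean of compound-free control plate wells plus 3 SD, cut at about 14% in these data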;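 also: 0% = DMSO wells and 100% = wells with reference MMP-13 inhibitor after basal subtraction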
tolC growth inh: growth inhibitors of E. coli tolC mutant, primary screen, strain BW25113 ΔtolC::kan, 384-well. OD615. 65,000 compounds, 2.2% hits. growth inhibition, % at 10 µM (by protocol);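 active = growth inhibition at or above a cutoff equal to the mean over every tested compound plus 3 SD, cut at about 60% in these data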;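 also: growth measured after 20 h incubation at 37 °C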
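test system = E. coli BW25113 ΔtolC::kan bacteria | medium = LB with kanamycin 50 µg/mL | signal = OD at 615 nm | schedule = 37 °C, 20 h exposure | evaluation = % inhibition of E. coli growth | compound dosing = one dose of 10 µM final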
DUSP1 inh: MKP-1 phosphatase inhibitors, primary screen, biochemical, in vitro; Dual specificity protein phosphatase 1 (Homo sapiens), P28562; recombinant MKP-1, OMFP hydrolysis fluorescence; inhibition, %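 (compounds tested at a single concentration somewhere between 10 and 100 µM)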; 65,000 compounds, 0.15% hits; AID 374, 2006;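 active = inhibition above about 50%, limit read from the data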;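 also: 0% = DMSO max control wells and 100% = wells with enzyme stopped by NaOH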
* marks the source's active call; other numbers are inactive results; . = no result given.

SMILES | E coli WT exp | Cdc25B inh | HePTP inhibitor | MMP-13 inhibitor | tolC growth inh | DUSP1 inh
COc1ccc(NC(=O)c2ccc(Nc3nnc(C)c4ccccc34)cc2)cc1 | . | . | 59.7* | . | . | .
Cc1ccc(C)n1-c1cc(C(=O)O)ccc1O | . | . | 103.2* | . | . | .
O=C(COc1ccccc1)N(Cc1ccco1)c1ccc(O)cc1 | 6.0 | -11.1 | -5.9 | 1.6 | 10.8 | -3.9
Cc1ccc(Cl)cc1NC(=O)/C(C#N)=C\c1ccc(I)o1 | . | . | -7.5 | . | . | .
Brc1cc(Br)c2ncnc(N3CCCCC3)c2c1 | 11.0 | -12.9 | -12.5 | 5.2 | 100.0* | 11.7
CCOC(=O)c1ccc(-n2c(-c3ccccc3)nc3ccccc3c2=O)cc1 | . | . | 97.9* | . | . | .
O=C(CNCCC1=CCCCC1)Nc1ccccc1N1CCCCC1 | 10.0 | -25.5 | 9.2 | 3.1 | 100.0* | -4.9
CC1CCC(C(C)C)C(OC(=O)CSc2nccc(=O)[nH]2)C1 (centres undefined) | -4.0 | . | . | . | . | .
O=C1NC(=S)S/C1=C/c1ccc(-c2ccccc2)o1 | . | . | 9.4 | . | . | .
COc1ccc(-c2c3c(=O)n(C)c(=O)n(C)c3cn2-c2ccccc2)cc1 | -8.0 | 3.5 | 4.8 | -0.1 | 96.0* | 25.5
COc1ccc(C(=O)Nc2nc(C)c(C(C)=O)s2)cc1 | . | . | -1.4 | . | . | .
COCCN1CSC(=S)N(Cc2ccco2)C1 | 62.0* | -6.6 | -6.7 | 0.8 | 17.3 | 31.2
COc1ccccc1N1CCN(C(=O)COc2ccc(C)cc2Br)CC1 | -9.0 | -16.0 | -11.1 | 4.3 | 69.5* | 21.1
CC1=C(C(=O)OCCOc2ccccc2)Sc2ccccc2N1 | . | . | 4.7 | . | . | .
Oc1c(CN2CCCCC2)cc(Br)c2cccnc12 | 100.0* | -10.3 | -6.4 | 3.6 | 100.0* | -13.8
CC(C)(C)C1CCc2c(sc(NC(=O)C3CCCCC3C(=O)O)c2C(N)=O)C1 (centres undefined) | . | . | 6.2 | . | . | .
COc1ccccc1NC(=O)N1CCCC(c2nc3c(nnn3Cc3ccc(C)cc3)c(=O)[nH]2)C1 (centres undefined) | 0.0 | -6.5 | -0.1 | 7.2 | 13.5 | 13.9
CC(O)c1c(OCc2ccccc2)ncnc1OCc1ccccc1 (centres undefined) | 5.0 | -7.8 | 5.4 | 5.3 | 66.4* | -7.6
CCC(=O)NC(=S)NNC(=O)c1ccc(OC)cc1 | 75.0* | . | . | . | . | .
CCOc1ccc(N(CC(=O)Nc2ccc(C)c(C)c2)S(=O)(=O)c2c(C)noc2C)cc1 | -18.0 | 0.5 | 9.6 | -3.8 | 61.5* | -1.7
CCOC(=O)c1ccccc1NC(=O)C1CC(=O)N(c2ccc(CC)cc2)C1 (centres undefined) | . | . | 4.8 | . | . | .
O=C1CN(C(=O)c2ccc(Br)o2)C(c2ccc(F)cc2)c2cc(Cl)ccc2N1 (centres undefined) | -18.0 | 3.4 | 3.2 | 1.0 | 26.5 | -12.5
Cc1cc(C)c2c(N)c3ccccc3nc2n1 | 52.0* | . | . | . | . | .
COC(=O)c1ccc(O)c(Sc2cc(C(=O)OC)ccc2O)c1 | 21.0 | -1.1 | 8.4 | 0.3 | 87.2* | 8.0
O=C(CSc1cccc[n+]1[O-])c1cc2ccccc2o1 | 97.0* | -13.7 | -4.3 | 4.3 | 5.4 | -0.2
SMILES | E coli WT exp | Cdc25B inh | HePTP inhibitor | MMP-13 inhibitor | tolC growth inh | DUSP1 inh
COc1ccc(Cl)cc1C(=O)Nc1ccc(O)c(-c2nc3ccccc3o2)c1 | . | . | 8.6 | . | . | .
O=C1CSC(c2cn(-c3ccccc3)nc2-c2ccccc2)N1Cc1ccc(Cl)cc1 (centres undefined) | . | . | 73.6* | . | . | .
COc1ccc(OC)c(Nc2nc(-c3cccs3)cs2)c1 | -17.0 | -4.4 | 6.4 | 2.4 | 61.5* | 7.9
Cc1ccc(NC(=O)N2CCC(c3nc4c(nnn4Cc4cccc(Cl)c4)c(=O)[nH]3)CC2)cc1 | -13.0 | -3.2 | -2.0 | 2.8 | 98.9* | 32.5
O=C1NC(=S)N(c2cccc(Br)c2)C(=O)/C1=C/c1ccc(-c2ccc(C(=O)O)cc2)o1 | . | . | 69.4* | . | . | .
CCn1c2ccccc2c2nnc(SCC(N)=O)nc21 | 4.0 | . | -4.7 | . | . | .
O=C(Nc1ccc(C(F)(F)F)cc1Cl)c1ccc(Cn2cc(Br)cn2)o1 | 1.0 | -7.3 | -0.2 | 0.8 | 98.8* | 15.3
Cc1noc(C)c1S(=O)(=O)N(CC(=O)Nc1ccc2c(c1)OCO2)c1ccc(C(C)C)cc1 | -6.0 | -14.0 | -5.6 | 2.1 | -1.8 | 5.4
COC(=O)c1c(NC(=O)c2cccc(C)c2)sc(Cc2ccccc2)c1C | . | . | -5.0 | . | . | .
